For one data set, the system named is CAKI-1. The data set is described as follows: Growth inhibition of human CAKI-1 cells at 10 uM relative to control. In kind it is functional. As to conditions: read-out: GI. The method in brief:
(§1)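 Each cell line in a 60-line human tumour panel exposed to one 10 μM concentration. Growth inhibition percentage computed as 100 minus the percentage activity relative to control.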

For a further data set, the system named is K562. The data set is described as follows: Growth inhibition of human K562 cells at 10 uM relative to control. It counts as functional. As to conditions: read-out: GI. The method in brief: as §1
Data set [1] can be described thus: Growth inhibition of human Hs 578T cells at 10 uM relative to control. In kind it is functional. As to conditions: read-out: GI. In short, it runs like this: as §1
The subject of a further data set is U-251. The data set is described as follows: Growth inhibition of human U251 cells at 10 uM relative to control. It counts as functional. Conditions: read-out: GI. The method in brief: (§2)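 Single-dose screen across the 60-cell-line human tumor panel at 10 μM. Growth inhibition is reported as a percentage, taken as 100 minus the % growth relative to untreated control.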

A further data set has as its system NCI-H226. The data set is described as follows: Growth inhibition of human NCI-H226 cells at 10 uM relative to control. It counts as functional. Conditions: read-out: GI. The method in brief: as §1
A further data set has as its system UACC-62. The data set is described as follows: Growth inhibition of human UACC62 cells at 10 uM relative to control. It counts as functional. Conditions: read-out: GI. The method in brief:
as §2

A further data set has as its system HCC 2998. The data set is described as follows: Growth inhibition of human HCC2998 cells at 10 uM relative to control. In kind it is functional. Conditions: read-out: GI. In short, it runs like this:
as §1

A further data set deals with UO-31. The data set is described as follows: Growth inhibition of human UO31 cells at 10 uM relative to control. It counts as functional. Conditions: read-out: GI. In short, it runs like this: as §2
In a further data set the test system is SF-539. The data set is described as follows: Growth inhibition of human SF539 cells at 10 uM relative to control. In kind it is functional. As to conditions: read-out: GI. The method in brief: as §1
In the next data set the test system is RPMI-8226. The data set is described as follows: Growth inhibition of human RPMI8226 cells at 10 uM relative to control. It counts as functional. Conditions: read-out: GI. In short, it runs like this: as §1
Another data set relates to MOLT-4. The data set is described as follows: Growth inhibition of human MOLT4 cells at 10 uM relative to control. It counts as functional. As to conditions: read-out: GI. In short, it runs like this: as §1
The next data set relates to A549. The data set is described as follows: Growth inhibition of human A549 cells at 10 uM relative to control. In kind it is functional. As to conditions: read-out: GI. In short, it runs like this: as §1
The test system of a further data set is CCRF-CEM. The data set is described as follows: Growth inhibition of human CCRF-CEM cells at 10 uM relative to control. In kind it is functional. Conditions: read-out: GI. In short, it runs like this:
as §1

The test system of the next data set is NCI-H522. The data set is described as follows: Growth inhibition of human NCI-H522 cells at 10 uM relative to control. In kind it is functional. As to conditions: read-out: GI. The method in brief: as §1
Another data set deals with A498. The data set is described as follows: Growth inhibition of human A498 cells at 10 uM relative to control. It counts as functional. Conditions: read-out: GI. The method in brief: as §1
For another data set, the system named is HT-29. The data set is described as follows: Growth inhibition of human HT-29 cells at 10 uM relative to control. In kind it is functional. Conditions: read-out: GI. In short, it runs like this: as §1
The next data set has as its system SF-295. The data set is described as follows: Growth inhibition of human SF295 cells at 10 uM relative to control. In kind it is functional. Conditions: read-out: GI. The method in brief:
as §1

Another data set has as its system EKVX. The data set is described as follows: Growth inhibition of human EKVX cells at 10 uM relative to control. Conditions: read-out: GI. It counts as functional. In short, it runs like this: as §1
The next data set concerns PC-3. The data set is described as follows: Growth inhibition of human PC3 cells at 10 uM relative to control. In kind it is functional. As to conditions: read-out: GI. The method in brief: as §1
The subject of a further data set is SK-MEL-28. The data set is described as follows: Growth inhibition of human SK-MEL-28 cells at 10 uM relative to control. In kind it is functional. As to conditions: read-out: GI. The method in brief:
as §1

A further data set has as its system SNB-19. The data set is described as follows: Growth inhibition of human SNB19 cells at 10 uM relative to control. In kind it is functional. As to conditions: read-out: GI. The method in brief:
as §2

Another data set has as its system SNB-75. The data set is described as follows: Growth inhibition of human SNB75 cells at 10 uM relative to control. In kind it is functional. Conditions: read-out: GI. In short, it runs like this: as §2
The next data set deals with HL-60(TB). The data set is described as follows: Growth inhibition of human HL-60(TB) cells at 10 uM relative to control. It counts as functional. Conditions: read-out: GI. In short, it runs like this: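 Single-dose screen at 10 μM across the 60-cell-line tumour panel. Percent growth inhibition = 100 minus percent growth activity relative to untreated control.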

For another data set, the system named is OVCAR-8. The data set is described as follows: Growth inhibition of human OVCAR8 cells at 10 uM relative to control. In kind it is functional. Conditions: read-out: GI. In short, it runs like this: as §1
Another data set has as its system HCT-116. The data set is described as follows: Growth inhibition of human HCT116 cells at 10 uM relative to control. In kind it is functional. As to conditions: read-out: GI. In short, it runs like this:
as §1

The next data set concerns NCI-H23. The data set is described as follows: Growth inhibition of human NCI-H23 cells at 10 uM relative to control. In kind it is functional. Conditions: read-out: GI. The method in brief: as §1
Data set [2] has as its system Mus musculus. The data set is described as follows: Anticonvulsant activity in mouse assessed as protection against strychnine-induced seizure at 1 mmol/kg, ip administered 30 min prior to strychnine-challenge measured after 60 mins relative to control. In kind it is functional.
In data set [3] the test system is Mus musculus. The data set is described as follows: Anticonvulsant activity in mouse assessed as protection against maximal electroshock-induced seizure at 1 mmol/kg, ip administered 30 min prior to maximal electroshock-challenge measured after 60 mins relative to control. In kind it is functional. A general note: Protection in the maximal electroshock model is a classic sign of anticonvulsant action.

For data set [4], the system named is Mus musculus. The data set is described as follows: Anticonvulsant activity in mouse assessed as protection against pentylenetetrazol-induced seizure at 1 mmol/kg, ip administered 30 min prior to pentylenetetrazol-challenge measured after 60 mins relative to control. It counts as functional.
In data set [5] the test system is Mus musculus. The data set is described as follows: Anticonvulsant activity in mouse assessed as protection against picrotoxin-induced seizure at 1 mmol/kg, ip administered 30 min prior to picrotoxin-challenge measured after 60 mins relative to control. In kind it is functional.
Data set [6] in a line: Neurotoxicity in ip dosed mouse assessed as impaired motor coordination administered 30 mins prior to test by chimney test. It counts as toxicity, organism-based. As to conditions: in vivo. In short, it runs like this: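 Mice, Chimney test. TD50 is the dose that produces minimal neurological toxicity (impaired motor coordination) in 50% of animals, estimated from testing at several doses.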

Data set [7] deals with Mus musculus. The data set is described as follows: Anticonvulsant activity in ip dosed mouse assessed as protection against pentylenetetrazol-induced seizure administered 30 min prior to pentylenetetrazol-challenge measured after 60 mins. It counts as functional. The method in brief:
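Mice received several doses for quantification. ED50 taken as the dose protecting 50% of mice against pentylenetetrazol-induced seizures.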

Data set [8] can be described thus: Toxicity in ip dose mouse assessed as mortality. It counts as organism-based. Conditions: in vivo. The method in brief: (§3)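 In mice, LD50 is the dose causing 50% mortality. ED50 is the dose protecting 50% of mice against pentylenetetrazole-induced seizures. Therapeutic index = LD50/ED50.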
Data set [9] is described as follows: Therapeutic index, ratio of LD50 for mouse to ED50 for pentylenetetrazol-induced seizure in mouse. In kind it is organism-based. As to conditions: in vivo, read-out: Ratio LD50/ED50. The method in brief:
as §3

The species entered for data set [10] is Mus musculus. The data set is described as follows: Protective index, ratio of TD50 for mouse to ED50 for pentylenetetrazol-induced seizure in mouse. It counts as functional. The method in brief: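 Mice. Index is TD50/ED50. TD50 is the dose causing minimal neurological toxicity in 50% of mice in the Chimney test. ED50 is the dose protecting 50% of mice against pentylenetetrazole-induced seizures. Both are estimated from testing at several doses.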

The source of these data is ChEMBL document CHEMBL1955778, “Design and synthesis of novel 7-aminoquinazoline derivatives: antitumor and anticonvulsant activities” (Bioorg Med Chem Lett, 2012).

With `Cc1ccccc1-n1c(C)nc2cc(NS(=O)(=O)c3ccccc3)ccc2c1=O`, the inhibition of growth at 10 µM was 4% with CAKI-1; 10% in the data set with K562; 3.2% in data set [1]; 4% with U-251; 2.5% in the data set on NCI-H226; 9% in the data set on UACC-62. Further, the inhibition of growth at 10 µM in the data set on HCC 2998 was 4%; with UO-31, 13.6%; in the data set on SF-539, 4%; in the data set with RPMI-8226, 12%; in the data set on MOLT-4, 12.2%; with A549 it was 5%. The inhibition of growth at 10 µM worked out at 13% with CCRF-CEM; 2.2% in the data set with NCI-H522; 8% in the data set with A498; 3% in the data set with HT-29; 9% in the data set on SF-295; 14.3% in the data set with EKVX. The inhibition of growth at 10 µM in the data set on PC-3 stood at 8%; with SK-MEL-28, 2.4%; with SNB-19 it was 4%; in the data set with SNB-75, 14.8%; with HL-60(TB) it was 4%; with OVCAR-8 it was 5.4%. The inhibition of growth at 10 µM in the data set with HCT-116 amounted to 4%; in the data set on NCI-H23 it was 5.2%.
Take `Cc1ccccc1-n1c(C)nc2cc(-n3c(C)nc4ccc(Cl)cc4c3=O)ccc2c1=O`: the Activity stood at 0% in the data set on Mus musculus [2], 50% in the data set with Mus musculus [3] and 33% with Mus musculus [4].
Take `Cc1ccccc1-n1c(C)nc2cc(/N=C/c3ccc(F)cc3)ccc2c1=O`: the Activity was determined as 75% with Mus musculus [5], 0% with Mus musculus [2], 100% in the data set with Mus musculus [3] and 100% with Mus musculus [4]. Besides, the TD50 (commonly the dose at which the toxic effect under study appears in half of the subjects) at 0.5 h in [6] was determined as 930 µmol/kg. Besides, the median effective dose (ED50) (as a rule, the dose that gives a 50% effect, or the effect in half of the subjects) in the data set with Mus musculus [7] was 310 µmol/kg. For the same molecule, the LD50 (as a rule, the dose expected to kill half of the subjects tested) in data set [8] is 1710 µmol/kg. In addition, the selectivity ratio in data set [9] was found to be 5.5. For the same molecule, in the data set filed under Mus musculus [10], the “Ratio TD50/ED50” value stood at 3.
As to `Cc1ccccc1-n1c(C)nc2cc(-n3c(C)nc4ccccc4c3=O)ccc2c1=O`, the Activity is on record as 0% with Mus musculus [5], 0% in the data set on Mus musculus [2], 100% in the data set with Mus musculus [3] and 0% with Mus musculus [4].
Consider `Cc1ccc(S(=O)(=O)Nc2ccc3c(=O)n(-c4ccccc4C)c(C)nc3c2)cc1`, for which the Activity in the data set on Mus musculus [2] worked out at 0%; in the data set on Mus musculus [3] it was 0%; with Mus musculus [4] it was 66%.
